Test results: PubChem BioAssay
The source made the active and inactive calls.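 The calls were made as follows, unless noted: active = inhibition above 20% together with a positive visual image hit; inconclusive = visual image hit but inhibition not above 20%; inactive = no visual image hit.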

Columns and labels:
[1] = inhibitors of TNFa-induced NFkB p65 translocation, primary screen, imaging, HUVEC, MLSMR starter and 10KST1 sets (AID 438); conditions: HUVEC TNFa-induced p65 nuclear translocation; cell count: measured here: nuclei count (cytotoxicity indicator), at 2.08 µM; inhibition: at 2 µM, stronger effect = higher value, 0% TNFa-plus-vehicle, 100% no-TNFa wells;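 also: compound added about 3h40 before a 20 min TNFalpha stimulation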;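 as to inhibition: signal is the nuclear over cytoplasmic p65 intensity ratio per well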
[2] = reduction of polyQ htt aggregates in cells – imaging, exon1htt(103Q)mCFP cells, high-content imaging, primary screen (AID 483;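 active = visual image review flags a hit and inhibition of aggregation exceeds 20%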;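 also: compound exposure lasted 3 days before fixation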;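 as to nuclei count: percent of the per-plate median nuclei count of sample wells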); conditions: exon1htt(103Q)mCFP cell line, aggregate imaging, at 2 µM; inhibition of aggregation: stronger effect = higher value; nuclei count: measured here: cell count, toxicity
[3] = endothelial E-selectin expression blockers – imaging, HUVEC, immunofluorescence, MLSMR starter and 10KST1 sets, primary screen (AID 487;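 active = visually confirmed hit in the image check and inhibition above 20%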;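 as to inhibition: signal is fraction of cell area covered by stained E-selectin grains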;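 as to nuclei count: 100% = median nuclei count of all wells on the same plate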); conditions: HUVEC TNFalpha-induced E-selectin immunofluorescence imaging, at 2 µM; inhibition: stronger effect = higher value; nuclei count: measured here: cell number, toxicity
[4] = molecular target: Voltage-gated potassium channel subunit beta-2 (Rattus norvegicus) (UniProt P62483); assay: inhibitors of rat Kvbeta2 reductase activity – biochemical, NADPH fluorescence, primary screen (AID 622;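 active = fluorescence slope higher than the sample average by over 3 SD, cut at about -0.22 in these data, passing the limit was not always enough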;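 also: slope of raw intensity against log time taken from 70 to 1610 s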); conditions: recombinant KvBeta, 4-cyanobenzaldehyde reduction, at 10 µM, stronger effect = higher value
[5] = molecular target: Voltage-gated potassium channel subunit beta-2 (Rattus norvegicus) (UniProt P62483); assay: enhancers of rat Kvbeta2 NADPH turnover – biochemical, NADPH fluorescence, primary screen (AID 623;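 active = NADPH fluorescence slope more negative than the mean of all samples by about 3 SD, 99.7% confidence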;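 also: fluorescence intensity change per second fitted from 20 to 320 s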); conditions: Recombinant KvBeta, NADPH fluorescence decrease slope, 10 min; at 10 µM; stronger effect = lower value
[6] = molecular target: Muscarinic acetylcholine receptor M4 (Homo sapiens) (UniProt P08173); assay: M4-linked GIRK flux change, two-sided – cell-based, HEK293 M4/GIRK, thallium flux, BTC-AM, M4 allosteric agonist project, primary screen (AID 625;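 active = fluorescence slope after compound addition differing from the mean of all tested samples at 99.7% confidence, mostly higher but some lower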;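 also: thallium influx through GIRK channels coupled to M4 in HEK293 cells with BTC-AM dye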); conditions: at 10 µM, actives lie on both sides
Method in brief: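 System: HEK293 cells with M4 receptor and GIRK channels | Incubation: Cells overnight at 37 °C, BTC-AM loading 1 h, reads 2 min total | Technique: Kinetic BTC-AM fluorescence sampled at 1 Hz, 10 s pre-addition baseline | Measure: Post-addition slope, 15–24 s, of baseline-normalized fluorescence | Control set: Carbachol positive, DMSO negative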

[7] = blockers of RIG-like receptor reporter activation – cell-based, Sendai virus stimulus, luciferase, 10K MLSCN set, TLR/RLR signaling modifier project, primary screen (AID 602276;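 active = inhibition at or above 50% at 10 µM; inactive = inhibition below 50%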;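 also: firefly luciferase from ISG56 promoter only with Renilla not read in this screen; 0% = Sendai virus plus DMSO and 100% = medium plus DMSO without virus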); conditions: HEK293 RL24 IRF3 luciferase reporter, at 10 µM, stronger effect = higher value
[8] = TLR3 IRF3 reporter activation blockers – cell-based, poly I:C stimulus, luciferase, 10K MLSCN set, primary screen (AID 602277;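 active = inhibition of the reporter signal at or above 50%; inactive = inhibition below 50%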); conditions: HEK293-TLR3 RL24 IRF3 luciferase reporter, at 10 µM, stronger effect = higher value
[9] = molecular target: Alpha-2C adrenergic receptor (Homo sapiens) (UniProt P18825); assay: compounds altering alpha2C-coupled GIRK flux – cell-based, HEK293 alpha2C/GIRK1/2, thallium flux, primary screen (AID 624;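 active = fluorescence slope after compound addition differing from the mean of all screened samples at 99.7% confidence, in either direction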;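 also: slope of fluorescence ratio to pre-addition baseline per second over 15 to 24 s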); conditions: thallium flux BTC fluorescence, at 10 µM, actives lie on both sides
[10] = inhibitors of larval lipid processing in zebrafish, primary screen, whole organism, PED6 fluorescence, gall bladder and intestine (AID 686;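 active = a full or partial loss of lipid-probe fluorescence in the fish gall bladder, intestine or both, judged by eye; inactive = no fluorescence loss, or compound toxic to the fish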;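 also: larvae 5 to 7 days old with five fish per well; signal comes from phospholipase A2 cleavage of quenched PED6 carried via bile; overnight exposure to compound and PED6 before scoring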); conditions: Zebrafish larvae PED6 lipid processing, fluorescence scoring; screened at 20 µM (by protocol)
Method in brief: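 Test system – live zebrafish larvae aged 5-7 days, whole organism · Buffer or medium – E3 fish medium · Reagent – quenched phospholipase substrate PED6, 100 nM final, ingested by larvae · Doses – 20 µM single dose · Incubation – overnight compound and PED6 incubation · Technique – visual fluorescence microscopy scoring of gall bladder, gut · Read-out basis – visual per-well fluorescence inhibition score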

Chain of Alpha-2C adrenergic receptor (Homo sapiens) (P18825 whole entry, looked up): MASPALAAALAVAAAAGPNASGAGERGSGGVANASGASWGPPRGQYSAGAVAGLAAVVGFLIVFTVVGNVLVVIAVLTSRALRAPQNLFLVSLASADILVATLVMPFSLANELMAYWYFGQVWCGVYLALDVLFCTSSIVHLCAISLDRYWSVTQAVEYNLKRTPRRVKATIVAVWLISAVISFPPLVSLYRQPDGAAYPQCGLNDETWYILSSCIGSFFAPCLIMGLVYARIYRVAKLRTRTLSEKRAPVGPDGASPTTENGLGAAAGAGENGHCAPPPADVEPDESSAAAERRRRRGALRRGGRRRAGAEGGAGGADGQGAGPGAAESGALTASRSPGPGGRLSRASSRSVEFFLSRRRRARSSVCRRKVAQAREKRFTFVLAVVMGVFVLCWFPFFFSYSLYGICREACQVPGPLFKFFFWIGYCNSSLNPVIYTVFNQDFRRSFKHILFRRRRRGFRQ
Chain of Voltage-gated potassium channel subunit beta-2 (Rattus norvegicus) (P62483 whole entry, looked up): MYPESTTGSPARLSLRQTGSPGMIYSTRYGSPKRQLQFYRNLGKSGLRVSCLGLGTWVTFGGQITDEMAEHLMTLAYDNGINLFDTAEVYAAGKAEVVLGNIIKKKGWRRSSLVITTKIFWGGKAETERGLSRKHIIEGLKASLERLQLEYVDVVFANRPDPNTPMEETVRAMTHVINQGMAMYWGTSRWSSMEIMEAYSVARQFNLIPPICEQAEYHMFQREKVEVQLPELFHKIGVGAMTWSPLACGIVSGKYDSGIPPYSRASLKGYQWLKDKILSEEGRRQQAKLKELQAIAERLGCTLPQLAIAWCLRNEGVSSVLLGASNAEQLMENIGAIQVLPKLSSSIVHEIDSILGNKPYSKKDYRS
Chain of Muscarinic acetylcholine receptor M4 (Homo sapiens) (P08173 whole entry, looked up): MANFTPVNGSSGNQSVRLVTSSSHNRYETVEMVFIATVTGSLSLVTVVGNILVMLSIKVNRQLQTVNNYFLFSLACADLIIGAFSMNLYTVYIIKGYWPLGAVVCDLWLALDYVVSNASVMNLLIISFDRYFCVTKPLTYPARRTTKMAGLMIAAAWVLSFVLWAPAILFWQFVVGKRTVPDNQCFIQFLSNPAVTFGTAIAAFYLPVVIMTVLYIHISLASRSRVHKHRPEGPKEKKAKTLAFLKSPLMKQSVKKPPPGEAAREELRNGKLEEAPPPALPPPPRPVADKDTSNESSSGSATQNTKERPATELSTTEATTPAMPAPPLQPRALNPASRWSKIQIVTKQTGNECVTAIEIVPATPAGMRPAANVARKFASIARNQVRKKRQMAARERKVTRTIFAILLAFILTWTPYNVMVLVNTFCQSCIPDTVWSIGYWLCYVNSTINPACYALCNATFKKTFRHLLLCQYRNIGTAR

SMILES	cell count [1]	inhibition [1]	inhibition of aggregation [2]	nuclei count [2]	inhibition [3]	nuclei count [3]	fluorescence slope [4]	NADPH fluorescence slope [5]	fluorescence slope [6]	inhibition [7]	inhibition [8]	slope [9]	outcome [10]
CCCCOc1ccc(C(=O)Nc2ccc(N3CCN(C(=O)C(C)C)CC3)cc2)cc1	825	-3.3% (inactive)	-19.5% (inactive)	92.4%	-59.7% (inactive)	115%	-0.44 (inactive)	-1.7e-05 (inactive)	0.0053 (inactive)	13.8% (inactive)	-10.4% (inactive)		
CCCC1(C(=O)OCC)NC(c2ccc(N(C)C)cc2)C2C(=O)N(c3ccccc3)C(=O)C21 (configuration not stated)	468	-0.5% (inactive)	4.8% (inactive)	92.4%	-15.1% (inactive)	95%	-0.465 (inactive)	-6.2e-05 (inactive)	0.0068 (inactive)	8.02% (inactive)	20.7% (inactive)		
CSC1=C(C#N)C(c2ccc(C)cc2)C2=C(CCCC2=O)N1 (configuration not stated)	322	-15.9% (inactive)	-19.6% (inactive)	100%	17.3% (inactive)	109%	-0.557 (inactive)	-5.6e-05 (inactive)	0.00661 (inactive)	8.18% (inactive)	19.7% (inactive)		
CCCC(=O)Nc1ccccc1NC(=O)CCC	353	-5.6% (inactive)	-10.5% (inactive)	103%	-23.8% (inactive)	109%	-0.434 (inactive)	-6e-05 (inactive)	0.00516 (inactive)	14.4% (inactive)	15.4% (inactive)		
COc1ccc(-c2noc(CCC(=O)Nc3nc4ccccc4s3)n2)cc1	540	-8.6% (inactive)	21.7% (inactive)	50.7%	-35% (inactive)	106%	-0.586 (inactive)	-3.6e-05 (inactive)	0.0103 (inactive)	-7.62% (inactive)	-8.39% (inactive)		
Cc1cc(S(=O)(=O)N2CCN(c3ncccn3)CC2)ccc1-n1cnnn1	402	7.9% (inactive)	-13.8% (inactive)	101%		149%	-0.393 (inactive)	-1e-05 (inactive)		-6.32% (inactive)	0.356% (inactive)	0.00528 (inactive)	inactive
CC(=O)C1=C(O)C(=O)N(Cc2cccnc2)C1c1ccccc1 (configuration not stated)	429	-2% (inactive)	-8.8% (inactive)	97.7%	-58.9% (inactive)	115%	-0.537 (inactive)	-2.4e-05 (inactive)	0.00492 (inactive)	6.76% (inactive)	18.6% (inactive)		
NCC(O)COc1ccc2c(c1)OCO2 (configuration not stated)	378	-7% (inactive)	-7.4% (inactive)	99.3%	-61.9% (inactive)	103%	-0.551 (inactive)	-0.000108 (inactive)	0.00335 (inactive)	-1.42% (inactive)	3.66% (inactive)		
O=C(CS(=O)(=O)c1cn(Cc2ccc(F)cc2)c2ccccc12)N1CCCCC1	474	-0.2% (inactive)	-5% (inactive)	116%	16.9% (inactive)	110%	-0.303 (inactive)	-6.4e-05 (inactive)	0.00645 (inactive)	3.28% (inactive)	11.2% (inactive)		
CCOC(=O)c1nnn(-c2nonc2N)c1CN1CCc2ccccc2C1	200	-3.9% (inactive)	-11.1% (inactive)	80.6%	-18.4% (inactive)	108%	-0.45 (inactive)	4.7e-05 (inactive)	0.00671 (inactive)	6.68% (inactive)	24.5% (inactive)		
O=C(Nc1nc(-c2ccccc2)cs1)C1CCCO1 (configuration not stated)	440	9.4% (inactive)	-2.5% (inactive)	102%		156%	-0.409 (inactive)	-5.9e-05 (inactive)		-12.1% (inactive)	98.1% (active)	0.00563 (inactive)	inactive
Cc1cc2cc(CNC(=O)c3ccc4c(c3)OCO4)ccc2[nH]1	442	2.9% (inactive)	0.1% (inactive)	106%		150%	-0.503 (inactive)	-1.1e-05 (inactive)		-10.5% (inactive)	-25.2% (inactive)	0.00502 (inactive)	
COCCCNCC(=O)Nc1ccc(OC(F)(F)F)cc1	363	14.4% (inactive)	-4.3% (inactive)	89.5%		119%	-0.403 (inactive)	-4.5e-05 (inactive)		-4.19% (inactive)	-0.468% (inactive)	0.00627 (inactive)	inactive
CCOC(=O)c1cc(C)n(CCCN2CCOCC2)c1C	678	2.6% (inactive)	-5.8% (inactive)	114%	-162% (inactive)	109%	-0.473 (inactive)	1.5e-05 (inactive)	0.00505 (inactive)	0.506% (inactive)	19.3% (inactive)		
CC(=O)c1ccc(Oc2cc(C)nc(-n3nc(C)cc3C)n2)cc1	468	-15.6% (inactive)	-50.7% (inactive)	1.1%	-17.9% (inactive)	102%	-0.547 (inactive)	1.9e-05 (inactive)	0.00511 (inactive)	-4.86% (inactive)	78.2% (active)		
CCCCc1cc(=O)oc2c(CN3CCCC3)c(O)c(Cl)cc12	531	-12.6% (inactive)	-16.7% (inactive)	46.6%	26.1% (inactive)	89.4%	-0.00586 (active)	0 (inactive)	0.00532 (inactive)	20% (inactive)	19.7% (inactive)		
O=C(Nc1ccc2c(c1)OCO2)c1nn(-c2ccccc2)c(=O)c2ccccc12	417	7.1% (inactive)	-7.3% (inactive)	93.9%		150%	-0.621 (inactive)	2e-05 (inactive)		13.5% (inactive)	11.4% (inactive)	0.00664 (inactive)	
COc1ccc(C)cc1NC(=O)CNC(=O)Cn1ccc2ccccc2c1=O	730	-14.1% (inactive)	-10.4% (inactive)	108%	21.2% (inactive)	96.3%	-0.461 (inactive)	-2.5e-05 (inactive)	0.0048 (inactive)	25.5% (inactive)	20.3% (inactive)		
COc1cccc(C(=O)Nc2ccc(NC(=O)C(C)(C)C)cn2)c1	444	9.8% (inactive)	-12.7% (inactive)	120%		135%	-0.571 (inactive)	-9.6e-06 (inactive)	0.00623 (inactive)	36% (inactive)	21.1% (inactive)		
COc1cc(C2c3c(oc4c(C)cc(C)cc4c3=O)C(=O)N2Cc2cccnc2)cc(OC)c1OC (configuration not stated)	632	0.3% (inactive)	7.3% (inactive)	106%	-4.3% (inactive)	97.5%	-0.552 (inactive)	1.8e-05 (inactive)	0.0049 (inactive)	-24.2% (inactive)	3.14% (inactive)		
CCCc1cn(S(=O)(=O)c2ccc(OC)cc2OC)nc1N	364	-8.7% (inactive)	7.3% (inactive)	100%	-38.9% (inactive)	119%	-0.537 (inactive)	-3.9e-05 (inactive)	0.00411 (inactive)	-0.283% (inactive)	5.1% (inactive)		
Cc1ccc(C)c(N2CCN(C(=O)c3ccc(CS(=O)(=O)c4ccccc4C)o3)CC2)c1	555	-15.1% (inactive)	12.7% (inactive)	95.8%	-45.9% (inactive)	125%	-0.555 (inactive)	4.4e-05 (inactive)	0.00481 (inactive)	11.1% (inactive)	45.6% (inactive)		
Cc1ccc(Cn2c(C(=O)NCCCN3CCOCC3)cc3sccc32)cc1	765	-5.9% (inactive)	-85.9% (inactive)	111%	-218% (inactive)	118%	-0.486 (inactive)	1.1e-05 (inactive)	0.00431 (inactive)	14.1% (inactive)	31.6% (inactive)		
CCCc1cc(-c2n[nH]c(C)c2-c2ccc(C(=O)OCC)o2)c(O)cc1O	651	2% (inactive)	-2.2% (inactive)	88.5%	-35.2% (inactive)	113%	-0.571 (inactive)	-2e-05 (inactive)	0.00514 (inactive)	12.8% (inactive)	17.9% (inactive)		
Cc1ccc(CNC(=O)c2coc(=O)c3ccccc23)o1	581	0.6% (inactive)	4.6% (inactive)	102%	58.5% (inactive)	55.6%	-0.445 (inactive)	-0.000402 (inactive)	0.00482 (inactive)		98.4% (active)		
Cc1cccc(N2CCN(C(=O)Cn3ccc4ccccc4c3=O)CC2)c1C	340	11% (inactive)	3.8% (inactive)	95.6%	-4.9% (inactive)	94%	-0.568 (inactive)	2.6e-06 (inactive)	0.00591 (inactive)	-3.75% (inactive)	-30.8% (inactive)		
